Results from ChEMBL document CHEMBL4613273, “Discovery of Aryl Formyl Piperidine Derivatives as Potent, Reversible, and Selective Monoacylglycerol Lipase Inhibitors” (J Med Chem, 2020).
The source made the active and inactive calls. No cut-off for these calls is given here.

Key:
[1] = target: T1, Fatty-acid amide hydrolase 1 (Homo sapiens, UniProt O00519); test: Inhibition of human recombinant FAAH pre-incubated for 5 mins before substrate addition and further incubated for 30 mins by fluorescence assay
T1 sequence (O00519 whole entry): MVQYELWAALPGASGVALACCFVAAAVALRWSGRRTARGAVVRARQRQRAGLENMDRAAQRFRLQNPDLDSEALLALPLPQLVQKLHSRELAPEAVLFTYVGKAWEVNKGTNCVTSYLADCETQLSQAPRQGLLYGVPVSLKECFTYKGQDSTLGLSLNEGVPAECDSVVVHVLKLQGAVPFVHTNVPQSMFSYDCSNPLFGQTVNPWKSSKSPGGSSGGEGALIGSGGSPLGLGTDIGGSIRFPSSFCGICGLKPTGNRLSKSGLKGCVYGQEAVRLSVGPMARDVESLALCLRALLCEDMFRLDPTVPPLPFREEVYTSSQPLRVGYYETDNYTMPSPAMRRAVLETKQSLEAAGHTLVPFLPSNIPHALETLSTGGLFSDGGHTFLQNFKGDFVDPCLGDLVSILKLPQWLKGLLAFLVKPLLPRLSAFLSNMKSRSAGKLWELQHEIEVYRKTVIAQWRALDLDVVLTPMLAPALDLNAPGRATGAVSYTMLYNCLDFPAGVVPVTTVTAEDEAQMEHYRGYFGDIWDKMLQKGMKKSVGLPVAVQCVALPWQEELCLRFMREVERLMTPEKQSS

Monoglyceride lipase = target: T2, Monoglyceride lipase (Homo sapiens, UniProt Q99685); test: Competitive inhibition of human recombinant MAGL at 31.25 nM to 125 nM pre-incubated for 5 mins before MAGL substrate addition and further incubated for 10 mins
T2 sequence (Q99685 whole entry): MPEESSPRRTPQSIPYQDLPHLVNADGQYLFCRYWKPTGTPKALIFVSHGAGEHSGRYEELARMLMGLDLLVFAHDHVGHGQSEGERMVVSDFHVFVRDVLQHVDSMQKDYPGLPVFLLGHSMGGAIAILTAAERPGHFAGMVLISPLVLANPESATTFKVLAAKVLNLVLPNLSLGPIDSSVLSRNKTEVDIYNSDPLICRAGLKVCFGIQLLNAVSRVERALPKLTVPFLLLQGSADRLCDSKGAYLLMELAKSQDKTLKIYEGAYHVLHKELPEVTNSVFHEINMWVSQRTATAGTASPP
In short: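 Mode of inhibition was assessed from Michaelis–Menten kinetics run at several inhibitor concentrations. Enzyme activity was plotted against substrate concentration and fitted to a mixed-model inhibition (competitive, uncompetitive and noncompetitive terms), giving Vmax, Km and α.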

[2] = Stability in rat liver microsomes assessed as parent compound remaining level at 100 uM pre-incubated for 5 mins before NADPH addition and measured after 60 mins by UPLC-MS/MS analysis; type: ADME, Microsome; conditions: read-out: Stability
In short: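 Liver microsomes from human, mouse and rat were incubated with the compound. Remaining parent compound was followed at several time points up to 60 min and expressed as percent remaining.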

Mus musculus [3] = test: Antidepressant activity in ICR mouse model of reserpine-induced depression assessed as reduction in straight scores at 4 to 16 mg/kg, sc for 6 days followed by reserpine injection 2 hrs after last compound dose and measured after 2 hrs; type: functional, organism-based
In short: (§1)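 In mice, depression was induced with reserpine 4 mg/kg, and the compound was given s.c. at 4, 8 or 16 mg/kg. Controls received phosphate buffer alone. Awakening, finger contact, fear, head touch, autonomous movement, straight and eyelid closure were scored. Data are mean ± SD of 3 independent experiments.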

Mus musculus [4] = test: Antidepressant activity in ICR mouse model of reserpine-induced depression assessed as reduction in head touch at 4 to 16 mg/kg, sc for 6 days followed by reserpine injection 2 hrs after last compound dose and measured after 2 hrs; type: functional, organism-based; in short: as §1
[5] = AUC (0 to infinity) in Sprague-Dawley rat plasma at 10 mg/kg, iv measured over 1 to 300 mins post dose by LC-MS/MS analysis; type: ADME, organism-based; design: dose 10 mg/kg, time infinity, route intravenous; conditions: in vivo
[6] = AUC (0 to t) in Sprague-Dawley rat brain at 10 mg/kg, ig measured over 5 to 720 mins post dose by LC-MS/MS analysis; conditions: in vivo
[7] = target: T3, Fatty-acid amide hydrolase 1 (Homo sapiens) (UniProt O00519); test: Inhibition of human recombinant FAAH at 100 uM pre-incubated for 5 mins before substrate addition and further incubated for 30 mins by fluorescence assay relative to control
T3 sequence (whole entry): T1 sequence (O00519 whole entry)

[8] = target: T4, Monoglyceride lipase (Homo sapiens) (UniProt Q99685); test: Reversible inhibition of human recombinant MAGL pre-incubated for up to 60 mins before MAGL substrate addition and further incubated for 10 mins
T4 sequence (whole entry): T2 sequence (Q99685 whole entry)
In short: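 The inhibitor was preincubated with MAGL for 0, 30 or 60 min before substrate was added to start the reaction. IC50 (nM) was determined at each preincubation time, from 3 independent experiments.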

[9] = AUC (0 to t) in Sprague-Dawley rat plasma at 10 mg/kg, iv measured over 1 to 300 mins post dose by LC-MS/MS analysis; type: ADME, organism-based; conditions: in vivo
[10] = Cmax in Sprague-Dawley rat plasma at 10 mg/kg, ig measured over 1 to 300 mins post dose by LC-MS/MS analysis; type: ADME, organism-based; design: dose 10 mg/kg, route […]; conditions: po
[11] = AUC (0 to t) in Sprague-Dawley rat plasma at 10 mg/kg, ig measured over 1 to 300 mins post dose by LC-MS/MS analysis; type: ADME, organism-based; conditions: in vivo, po
[12] = Tmax in Sprague-Dawley rat brain at 10 mg/kg, ig measured over 5 to 720 mins post dose by LC-MS/MS analysis
Cannabinoid receptor 2 = Cannabinoid receptor 2 (Homo sapiens, UniProt P34972); test: Inhibition of CB2 receptor (unknown origin) expressed in Flpin-CHO cells at 10 uM incubated for 10 mins by Eu-cAMP tracer based cAMP accumulation assay relative to control
[13] = Tmax in Sprague-Dawley rat plasma at 10 mg/kg, ig measured over 1 to 300 mins post dose by LC-MS/MS analysis; type: ADME, organism-based; conditions: po
[14] = Cmax in Sprague-Dawley rat brain at 10 mg/kg, ig measured over 5 to 720 mins post dose by LC-MS/MS analysis
Cannabinoid receptor 1 = Cannabinoid receptor 1 (Homo sapiens, UniProt P21554); test: Inhibition of CB1 receptor (unknown origin) expressed in Flpin-CHO cells incubated for 10 mins by Eu-cAMP tracer based cAMP accumulation assay; type: functional, cell-based
Mus musculus [15] = test: Antidepressant activity in ICR mouse model of reserpine-induced depression assessed as reduction in autonomous movement at 4 to 16 mg/kg, sc for 6 days followed by reserpine injection 2 hrs after last compound dose and measured after 2 hrs; type: functional, organism-based; in short: as §1

Chain of Cannabinoid receptor 1 (P21554 whole entry): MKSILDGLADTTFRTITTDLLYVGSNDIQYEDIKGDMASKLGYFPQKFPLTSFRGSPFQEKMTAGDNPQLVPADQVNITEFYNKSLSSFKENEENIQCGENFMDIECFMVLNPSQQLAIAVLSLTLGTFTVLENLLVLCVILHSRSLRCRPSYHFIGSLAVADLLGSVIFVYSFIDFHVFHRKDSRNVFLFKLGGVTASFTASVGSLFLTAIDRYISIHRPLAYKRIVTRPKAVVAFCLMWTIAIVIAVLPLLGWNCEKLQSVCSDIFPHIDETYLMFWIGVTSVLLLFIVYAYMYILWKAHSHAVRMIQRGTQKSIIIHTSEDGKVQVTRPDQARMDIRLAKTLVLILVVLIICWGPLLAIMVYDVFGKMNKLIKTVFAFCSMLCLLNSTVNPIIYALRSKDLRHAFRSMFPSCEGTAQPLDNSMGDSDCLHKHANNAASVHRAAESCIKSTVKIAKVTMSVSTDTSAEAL
Chain of Cannabinoid receptor 2 (P34972 whole entry): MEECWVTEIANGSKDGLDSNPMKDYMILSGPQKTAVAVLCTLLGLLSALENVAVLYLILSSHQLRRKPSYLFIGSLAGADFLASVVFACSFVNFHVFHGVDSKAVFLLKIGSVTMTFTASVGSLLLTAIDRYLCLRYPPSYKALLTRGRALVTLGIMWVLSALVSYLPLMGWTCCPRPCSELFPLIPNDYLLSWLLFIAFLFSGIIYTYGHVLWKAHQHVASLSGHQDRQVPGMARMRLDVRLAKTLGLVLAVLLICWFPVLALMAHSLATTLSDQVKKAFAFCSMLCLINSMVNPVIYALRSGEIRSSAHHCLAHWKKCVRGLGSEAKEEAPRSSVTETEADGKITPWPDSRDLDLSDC

IC50 [1]: > 100 µM
Ki (Monoglyceride lipase): 0.0134 µM
remaining at 1 h, 100 µM [2]: 17.3%
AUC [5]: 82362.19 µg·min/L
AUCt [6]: 3582.71 µg·min/L
inhibition [7]: 41.3%
inhibition [8]: Active
AUCt [9]: 80893 µg·min/L
Cmax [10]: 83.1 ng/mL
AUCt [11]: 9913.54 µg·min/L
Tmax [12]: 40 min
inhibition (Cannabinoid receptor 2): 20.4%
Tmax [13]: 34 min
Cmax [14]: 16.6 ng/mL
EC50 (Cannabinoid receptor 1): > 10 µM
Structure (SMILES): O=C(Nc1cccc(Cl)c1)C1CCN(C(=O)c2ccc3ccccc3c2)CC1
Activity (Mus musculus [3]): Active
Activity (Mus musculus [4]): Active
Activity (Mus musculus [15]): Active
